Consider three compounds from publication PMC8814381 (EBioMedicine, 2022).

Data set [1] relates to triple-negative PDX cells (stage IV) tumours. Nature of the data set: Image-guided tumour resection in a PDX tumour model, recurrence follow-up. The data set is classed as in vivo, NSG mice. As to conditions: four weeks after image-guided surgery. The method in brief: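 Female NSG mice, 4–5 weeks old, carried triple-negative PDX (stage IV) tumours in the mammary fat pads. At 200–300 mm³ they were randomized into five groups: test probe, free dye, two control peptide–dye conjugates, or PBS. Agents were given i.v. (tail vein) at an equivalent of 0.5 mg/kg. After 24 h, tumours were excised with a ~2 mm margin under NIR camera guidance (not for PBS). Wounds were sutured, and recurrence was assessed 4 weeks later.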

In data set [2] the test system is MDA-MB-231 human breast cancer tumours. The class given is in vivo, athymic mice. Particulars: 0.2–1.0 mg/kg i.v., imaged 6–72 h, PDE unit, normal tissue thigh. The method in brief: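 Female athymic mice, 4–5 weeks old, bore s.c. MDA-MB-231 tumours (1.0 × 10⁶ cells, right back). They received test compound or free dye i.v. (tail vein) at 0.2, 0.5 or 1 mg/kg. Prescans were taken before injection, and 800 nm NIR imaging followed at 6–72 h. The tumour-to-background ratio used ROIs over the whole tumour and over normal tissue (thigh muscle). Statistics: ANOVA.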

The test system of data set [3] is multiple subtypes of breast cancer. Kind of data set: Overall recurrence in multiple breast cancer animal models. The data set is classed as in vivo, mice.
Data set [4] has as its system TNBC MDA-MB-231 or ER-positive IOWA-1T tumours. Kind of data set: Intraoperative imaging of orthotopic MFP xenografts, recurrence follow-up. The data set is classed as in vivo, athymic mice. Particulars: 0.5 mg/kg i.v.; for average volume of the recurrent tumours: four weeks after tumour resection. The method in brief: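 MDA-MB-231 or IOWA-1T cells were injected s.c. at the nipple base into the fourth abdominal fat pad of athymic mice. Once tumours formed, mice received PBS, free dye or test compound at 0.5 mg/kg i.v. After 24 h, tumours were resected with a 2 mm margin under NIR camera monitoring. PBS controls were resected by palpation and direct visualization only. Adverse events during removal and later recurrence at the resection site were recorded.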

For data set [5] the following is noted: cited from earlier work.
For a further data set, the system named is PDX tumour margins. Kind of data set: Histological analysis. The class given is in vivo, NSG mice. Particulars: PDX model, H&E and Ki-67, sixteen mammary tissue samples from eight mice. The method in brief: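 Tumour-margin tissue (~2 mm³) taken at the 6 and 12 o'clock positions around resected PDX tumours in NSG mice. Samples were fixed 24 h in buffered 3.7% formalin, then moved to 70% ethanol. They were paraffin-embedded and cut into 4 μm sections for staining.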

In the case of `CC1(C)C(/C=C/C=C/C=C/C=C2\N(CCCCS(=O)(=O)O)c3ccc4ccccc4c3C2(C)C)=[N+](CCCCS(=O)(=O)[O-])c2ccc3ccccc3c21` [ICG, indocyanine green], the “average volume of the recurrent tumours” value is 1952 mm^3 in data set [1] and 423 mm^3 in data set [4]. Moreover, in data set [2], the “tumour/normal tissue ratio of NIR signal” value was about 1. The “average recurrent tumour volume, multiple subtypes of breast cancer” value in data set [3] (Figures 4,6 pooled) was 1188 mm^3. For the same compound, the “adverse events related to administration during tumour removal” value in data set [4] is “no apparent adverse events”.

Regarding “p28: Pseudomonas aeruginosa azurin-derived cell-penetrating peptide, tested in two phase I clinical trials”, in data set [5], the stability result was “stable” and the water solubility entry is listed as “highly water soluble”.

As to “ICG-p28: NIR fluorescence imaging probe composed of tumour-targeting peptide p28 and the NIR dye indocyanine green (ICG)”, the “average volume of the recurrent tumours” value in data set [1] came to 403 mm^3. The compound further came in with a specificity in data set [3] (from tumour recurrence rate 8%, N = 2/24) of 92%. Further, the positive margin rate result with PDX tumour margins was “malignant cell free margin”. Further, in data set [4], the “adverse events related to administration during tumour removal” value was “no apparent adverse events” and the “average volume of the recurrent tumours” value was 197 mm^3.
